# How the values were obtained:
# Type in all cases: cell-based, human
# [1] = system: PBMCs; assay: Cell viability, trypan blue exclusion; conditions: for Percent Viable Cells / decrease in viability: PBMCs
# [2] = system: NK cells; assay: Cell viability, trypan blue exclusion
# [3] = system: Granulocytes; assay: Cell viability, trypan blue exclusion; conditions: for Percent Viable Cells: Granulocytes
# [4] = system: Granulocytes; assay: IL-1β secretion assay
# Method in brief: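 NK cells, MD-PBMCs, PBMCs or granulocytes (1.5 million/mL) or PBMC+granulocytes (0.75 million/mL each), per donor, exposed 24 h, 48 h or 6 days to 0.05–5 μM test compound diluted from DMSO stock, with DMSO controls. Supernatants kept at −70 °C. IL-1β by sandwich ELISA: HRP detection antibody, acid-stopped substrate, A450 against standards. Detection limit 3 pg/mL; triplicates; ANOVA then t test versus control, p<0.05.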
# [5] = system: PBMCs with Granulocytes; assay: Cell viability, trypan blue exclusion; conditions: for Percent Viable Cells: PBMCs with Granulocytes
structure (smiles),measurement,setting,value
"CCC[CH2][Sn][CH2]CCC [DBT, Dibutyltin]",average decrease in viability,"[1]; PBMC, 24 h, 5 μM DBT",31%
same,Percent Viable Cells,"[1]; 24 h, 0.05 μM DBT",96±4%
same,Percent Viable Cells,"[1]; 24 h, 0.1 μM DBT",97±3%
same,Percent Viable Cells,"[1]; 24 h, 0.25 μM DBT",96±3%
same,Percent Viable Cells,"[1]; 24 h, 0.5 μM DBT",95±3%
same,Percent Viable Cells,"[1]; 24 h, 1 μM DBT",86±7%
same,Percent Viable Cells,"[1]; 24 h, 2.5 μM DBT",69±10 %
same,Percent Viable Cells,"[1]; 24 h, 5 μM DBT",65±8 %
same,decrease in viability,"[1]; 24 h, 2.5 and 5 μM DBT",25%
same,Percent Viable Cells,"[1]; 48 h, 0.05 μM DBT",93±3%
same,Percent Viable Cells,"[1]; 48 h, 0.1 μM DBT",94±4%
same,Percent Viable Cells,"[1]; 48 h, 0.25 μM DBT",94±4%
same,Percent Viable Cells,"[1]; 48 h, 0.5 μM DBT",91±8%
same,Percent Viable Cells,"[1]; 48 h, 1 μM DBT",74±16%
same,Percent Viable Cells,"[1]; 48 h, 2.5 μM DBT",56±13 %
same,decrease in viability,"[1]; 48 h, 2.5 μM DBT",38%
same,Percent Viable Cells,"[1]; 48 h, 5 μM DBT",56±8 %
same,decrease in viability,"[1]; 48 h, 5 μM DBT",35%
same,Percent Viable Cells,"[1]; 6 day, 0.05 μM DBT",68±45%
same,Percent Viable Cells,"[1]; 6 day, 0.1 μM DBT",87±11%
same,Percent Viable Cells,"[1]; 6 day, 0.25 μM DBT",69±33%
same,Percent Viable Cells,"[1]; 6 day, 0.5 μM DBT",68±13%
same,Percent Viable Cells,"[1]; 6 day, 1 μM DBT",43±12%
same,Percent Viable Cells,"[1]; 6 day, 2.5 μM DBT",36±25%
same,Percent Viable Cells,"[1]; 6 day, 5 μM DBT",42±15%
same,Percent Viable Cells,"[2]; 24 h, 0.05 μM DBT",97±3%
same,Percent Viable Cells,"[2]; 24 h, 0.1 μM DBT",98±2%
same,Percent Viable Cells,"[2]; 24 h, 0.25 μM DBT",98±1%
same,Percent Viable Cells,"[2]; 24 h, 0.5 μM DBT",95±4%
same,Percent Viable Cells,"[2]; 24 h, 1 μM DBT",92±5%
same,Percent Viable Cells,"[2]; 24 h, 2.5 μM DBT",88±1%
same,Percent Viable Cells,"[2]; 24 h, 5 μM DBT",80±7%
same,average decrease in viability,"[2]; 24 h, 5 μM DBT",13%
same,effect on viability compared to the control,"[2]; 24 h, 0.05–1 μM DBT",no effect
same,decrease in NK cell viability,"[2]; 24 h, 2.5 and 5 μM DBT",about 10%
same,Percent Viable Cells,"[2]; 48 h, 0.05 μM DBT",97±0%
same,Percent Viable Cells,"[2]; 48 h, 0.1 μM DBT",96±1%
same,Percent Viable Cells,"[2]; 48 h, 0.25 μM DBT",93±0 %
same,Percent Viable Cells,"[2]; 48 h, 0.5 μM DBT",90±1 %
same,Percent Viable Cells,"[2]; 48 h, 1 μM DBT",79±12%
same,Percent Viable Cells,"[2]; 48 h, 2.5 μM DBT",61±6 %
same,Percent Viable Cells,"[2]; 48 h, 5 μM DBT",64±8 %
same,reductions in viability,"[2]; 48 h, 2.5 and 5 μM DBT",around 35%
same,Percent Viable Cells,"[2]; 6 day, 0.05 μM DBT",75±8%
same,Percent Viable Cells,"[2]; 6 day, 0.1 μM DBT",78±7%
same,Percent Viable Cells,"[2]; 6 day, 0.25 μM DBT",74±9%
same,Percent Viable Cells,"[2]; 6 day, 0.5 μM DBT",68±9%
same,Percent Viable Cells,"[2]; 6 day, 1 μM DBT",69±3%
same,Percent Viable Cells,"[2]; 6 day, 2.5 μM DBT",58±7%
same,Percent Viable Cells,"[2]; 6 day, 5 μM DBT",49±19%
same,change in viability compared to the control,"[2]; 6 days, 0.05–1 μM DBT",no change
same,Percent Viable Cells,"[3]; 24 h, 0.05 μM DBT",90±8%
same,Percent Viable Cells,"[3]; 24 h, 0.1 μM DBT",92±5%
same,Percent Viable Cells,"[3]; 24 h, 0.25 μM DBT",95±3%
same,Percent Viable Cells,"[3]; 24 h, 0.5 μM DBT",94±3%
same,Percent Viable Cells,"[3]; 24 h, 1 μM DBT",94±2%
same,Percent Viable Cells,"[3]; 24 h, 2.5 μM DBT",92±3%
same,Percent Viable Cells,"[3]; 24 h, 5 μM DBT",92±2%
same,Percent Viable Cells,"[3]; 48 h, 0.05 μM DBT",93±4%
same,Percent Viable Cells,"[3]; 48 h, 0.1 μM DBT",95±3%
same,Percent Viable Cells,"[3]; 48 h, 0.25 μM DBT",92±5%
same,Percent Viable Cells,"[3]; 48 h, 0.5 μM DBT",94±3%
same,Percent Viable Cells,"[3]; 48 h, 1 μM DBT",95±2%
same,Percent Viable Cells,"[3]; 48 h, 2.5 μM DBT",72±10 %
same,Percent Viable Cells,"[3]; 48 h, 5 μM DBT",73±17%
same,Percent Viable Cells,"[3]; 6 day, 0.05 μM DBT",51±18%
same,Percent Viable Cells,"[3]; 6 day, 0.1 μM DBT",65±22%
same,Percent Viable Cells,"[3]; 6 day, 0.25 μM DBT",55±33%
same,Percent Viable Cells,"[3]; 6 day, 0.5 μM DBT",50±5%
same,Percent Viable Cells,"[3]; 6 day, 1 μM DBT",57±9%
same,Percent Viable Cells,"[3]; 6 day, 2.5 μM DBT",34±8 %
same,Percent Viable Cells,"[3]; 6 day, 5 μM DBT",35±20%
same,effect on viability,"[3]; granulocytes alone, 24 h, any of the DBT exposures",not affected
same,Secretion of IL-1β,"[4]; 4 donors, 24 h, any of the conditions tested, limit of detection",≤ 3 pg/mL
same,average of the maximum fold increase in IL-β secretion,"[4]; 24 h, across donors",3.7 fold
same,change in IL-1β secretion,"[4]; 48 h, 0.25–5 μM DBT, cells from 3 of the 4 donors",increases
same,average decrease in viability,"[5]; PBMC+granulocytes, 24 h, 5 μM DBT",16%
same,Percent Viable Cells,"[5]; 24 h, 0.05 μM DBT",94±3%
same,Percent Viable Cells,"[5]; 24 h, 0.1 μM DBT",93±6%
same,Percent Viable Cells,"[5]; 24 h, 0.25 μM DBT",93±4%
same,Percent Viable Cells,"[5]; 24 h, 0.5 μM DBT",94±5%
same,Percent Viable Cells,"[5]; 24 h, 1 μM DBT",88±6%
same,Percent Viable Cells,"[5]; 24 h, 2.5 μM DBT",84±8%
same,Percent Viable Cells,"[5]; 24 h, 5 μM DBT",77±4 %
same,Percent Viable Cells,"[5]; 48 h, 0.05 μM DBT",93±5%
same,Percent Viable Cells,"[5]; 48 h, 0.1 μM DBT",94±2%
same,Percent Viable Cells,"[5]; 48 h, 0.25 μM DBT",93±5%
same,Percent Viable Cells,"[5]; 48 h, 0.5 μM DBT",92±2%
same,Percent Viable Cells,"[5]; 48 h, 1 μM DBT",88±10%
same,Percent Viable Cells,"[5]; 48 h, 2.5 μM DBT",50±29%
same,Percent Viable Cells,"[5]; 48 h, 5 μM DBT",49±12 %
same,Percent Viable Cells,"[5]; 6 day, 0.05 μM DBT",80±7%
same,Percent Viable Cells,"[5]; 6 day, 0.1 μM DBT",72±10%
same,Percent Viable Cells,"[5]; 6 day, 0.25 μM DBT",74±8%
same,Percent Viable Cells,"[5]; 6 day, 0.5 μM DBT",54±10 %
same,Percent Viable Cells,"[5]; 6 day, 1 μM DBT",50±12 %
same,Percent Viable Cells,"[5]; 6 day, 2.5 μM DBT",32±15 %
same,Percent Viable Cells,"[5]; 6 day, 5 μM DBT",37±10 %
same,effect on viability compared to the control,"[5]; PBMCs+granulocytes, 24 h, 0.05–2.5 μM DBT",no effect
